Test results taken from ChEMBL document CHEMBL1932999, “Increased susceptibility to resveratrol of Helicobacter pylori strains isolated from patients with gastric carcinoma” (2011).
Converted amounts (≈) assume the structure as drawn.

What was measured:
Helicobacter pylori [1] = assay: Antibacterial activity against CagA-expressing Helicobacter pylori 18C7 isolated from gastric carcinoma patient after 48 hrs compound exposure followed by incubation on Columbia-blood agar plate for 3 to 5 days; type: functional
Summary of the method: (§1)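 Compound dissolved in water with 4% DMSO, filter-sterilized, and serially twofold diluted in Brucella broth with 10% bovine fetal serum. Inoculum from 48 h microaerobic Brucella agar-BFS cultures, added at approximately 10^6 CFU/mL final. Broth incubated microaerobically at 37 °C for 24 or 48 h, then each dilution subcultured onto Columbia-blood agar. MBC is the lowest concentration with no growth on subculture. Triplicate; mean ± SD.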

Helicobacter pylori [2] = assay: Antibacterial activity against CagA-expressing Helicobacter pylori 2Ca isolated from gastric carcinoma patient after 48 hrs compound exposure followed by incubation on Columbia-blood agar plate for 3 to 5 days; type: functional; summary of the method: as §1
Helicobacter pylori [3] = assay: Bactericidal activity against CagA-deficient Helicobacter pylori G104 isolated from chronic gastritis patient compound exposure followed by incubation on Columbia-blood agar plate for 3 to 5 days; type: functional, organism-based; conditions: TDE = time-dependent effect
Summary of the method: (§2)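 Broth microdilution MBC against clinical H. pylori isolates (cagA by PCR; stocks kept frozen in Columbia broth with 20% glycerol). Compound dissolved in water with 4% DMSO, filter-sterilized, double diluted in Brucella broth with 10% fetal bovine serum. Inoculum about 10^6 CFU/mL from 48 h microaerobic Brucella agar-BFS cultures. Plates held microaerobically at 37 °C for 24 and 48 h. Each well was then spotted onto Columbia-blood agar for 3-5 days. MBC is the lowest concentration giving no regrowth. Triplicate, mean ± SD.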

Helicobacter pylori [4] = assay: Bactericidal activity against CagA-deficient Helicobacter pylori Ba142 isolated from chronic gastritis patient compound exposure followed by incubation on Columbia-blood agar plate for 3 to 5 days; type: functional, organism-based; conditions: TDE = time-dependent effect; summary of the method: as §2
Helicobacter pylori [5] = assay: Bactericidal activity against CagA-deficient Helicobacter pylori NS23 isolated from chronic gastritis patient compound exposure followed by incubation on Columbia-blood agar plate for 3 to 5 days; type: functional, organism-based; conditions: TDE = time-dependent effect; summary of the method: as §2
Helicobacter pylori [6] = assay: Bactericidal activity against CagA-deficient Helicobacter pylori 328 KM isolated from chronic gastritis patient compound exposure followed by incubation on Columbia-blood agar plate for 3 to 5 days; type: functional, organism-based; conditions: TDE = time-dependent effect; summary of the method: as §2
Helicobacter pylori [7] = assay: Bactericidal activity against CagA-expressing Helicobacter pylori MDO21 isolated from chronic gastritis patient compound exposure followed by incubation on Columbia-blood agar plate for 3 to 5 days; type: functional, organism-based; conditions: TDE = time-dependent effect; summary of the method: as §2
Helicobacter pylori [8] = assay: Bactericidal activity against CagA-expressing Helicobacter pylori MD6 isolated from chronic gastritis patient compound exposure followed by incubation on Columbia-blood agar plate for 3 to 5 days; type: functional, organism-based; conditions: TDE = time-dependent effect; summary of the method: as §2
Helicobacter pylori [9] = assay: Bactericidal activity against CagA-expressing Helicobacter pylori G20 isolated from chronic gastritis patient compound exposure followed by incubation on Columbia-blood agar plate for 3 to 5 days; type: functional, organism-based; conditions: TDE = time-dependent effect; summary of the method: as §2
Helicobacter pylori [10] = assay: Antibacterial activity against CagA-expressing Helicobacter pylori 2Ca isolated from gastric carcinoma patient after 24 hrs compound exposure followed by incubation on Columbia-blood agar plate for 3 to 5 days; type: functional; summary of the method: as §1
Helicobacter pylori [11] = assay: Antibacterial activity against CagA-deficient Helicobacter pylori G104 isolated from chronic gastritis patient after 48 hrs compound exposure followed by incubation on Columbia-blood agar plate for 3 to 5 days; type: functional; summary of the method: as §1
Helicobacter pylori [12] = assay: Antibacterial activity against CagA-deficient Helicobacter pylori Ba142 isolated from chronic gastritis patient after 48 hrs compound exposure followed by incubation on Columbia-blood agar plate for 3 to 5 days; type: functional; summary of the method: as §1
Helicobacter pylori [13] = assay: Antibacterial activity against CagA-deficient Helicobacter pylori NS23 isolated from chronic gastritis patient after 48 hrs compound exposure followed by incubation on Columbia-blood agar plate for 3 to 5 days; type: functional; summary of the method: as §1
Helicobacter pylori [14] = assay: Antibacterial activity against CagA-deficient Helicobacter pylori 328 KM isolated from chronic gastritis patient after 48 hrs compound exposure followed by incubation on Columbia-blood agar plate for 3 to 5 days; type: functional; summary of the method: as §1
Helicobacter pylori [15] = assay: Antibacterial activity against CagA-deficient Helicobacter pylori G204 isolated from chronic gastritis patient after 48 hrs compound exposure followed by incubation on Columbia-blood agar plate for 3 to 5 days; type: functional; summary of the method: as §1
Helicobacter pylori [16] = assay: Antibacterial activity against CagA-expressing Helicobacter pylori CCUG17874 isolated from chronic gastritis patient after 48 hrs compound exposure followed by incubation on Columbia-blood agar plate for 3 to 5 days; type: functional; summary of the method: as §1
Helicobacter pylori [17] = assay: Antibacterial activity against CagA-expressing Helicobacter pylori MDO21 isolated from chronic gastritis patient after 48 hrs compound exposure followed by incubation on Columbia-blood agar plate for 3 to 5 days; type: functional; summary of the method: as §1
Helicobacter pylori [18] = assay: Antibacterial activity against CagA-expressing Helicobacter pylori 328 isolated from chronic gastritis patient after 48 hrs compound exposure followed by incubation on Columbia-blood agar plate for 3 to 5 days; type: functional; summary of the method: as §1
Helicobacter pylori [19] = assay: Antibacterial activity against CagA-expressing Helicobacter pylori G20 isolated from chronic gastritis patient after 48 hrs compound exposure followed by incubation on Columbia-blood agar plate for 3 to 5 days; type: functional; summary of the method: as §1
Helicobacter pylori [20] = assay: Antibacterial activity against CagA-expressing Helicobacter pylori 10K isolated from gastric carcinoma patient after 48 hrs compound exposure followed by incubation on Columbia-blood agar plate for 3 to 5 days; type: functional; summary of the method: as §1
Helicobacter pylori [21] = assay: Antibacterial activity against CagA-deficient Helicobacter pylori G50 isolated from chronic gastritis patient after 24 hrs compound exposure followed by incubation on Columbia-blood agar plate for 3 to 5 days; type: functional; summary of the method: as §1
Helicobacter pylori [22] = assay: Antibacterial activity against CagA-deficient Helicobacter pylori G21b isolated from chronic gastritis patient after 24 hrs compound exposure followed by incubation on Columbia-blood agar plate for 3 to 5 days; type: functional; summary of the method: as §1
Helicobacter pylori [23] = assay: Antibacterial activity against CagA-deficient Helicobacter pylori G104 isolated from chronic gastritis patient after 24 hrs compound exposure followed by incubation on Columbia-blood agar plate for 3 to 5 days; type: functional; summary of the method: as §1
Helicobacter pylori [24] = assay: Antibacterial activity against CagA-deficient Helicobacter pylori Ba142 isolated from chronic gastritis patient after 24 hrs compound exposure followed by incubation on Columbia-blood agar plate for 3 to 5 days; type: functional; summary of the method: as §1
Helicobacter pylori [25] = assay: Antibacterial activity against CagA-deficient Helicobacter pylori 328 KM isolated from chronic gastritis patient after 24 hrs compound exposure followed by incubation on Columbia-blood agar plate for 3 to 5 days; type: functional; summary of the method: as §1
Helicobacter pylori [26] = assay: Antibacterial activity against CagA-expressing Helicobacter pylori MDO21 isolated from chronic gastritis patient after 24 hrs compound exposure followed by incubation on Columbia-blood agar plate for 3 to 5 days; type: functional; summary of the method: as §1
Helicobacter pylori [27] = assay: Antibacterial activity against CagA-expressing Helicobacter pylori MD6 isolated from chronic gastritis patient after 24 hrs compound exposure followed by incubation on Columbia-blood agar plate for 3 to 5 days; type: functional; summary of the method: as §1
Helicobacter pylori [28] = assay: Antibacterial activity against CagA-expressing Helicobacter pylori 328 isolated from chronic gastritis patient after 24 hrs compound exposure followed by incubation on Columbia-blood agar plate for 3 to 5 days; type: functional; summary of the method: as §1
Helicobacter pylori [29] = assay: Antibacterial activity against CagA-expressing Helicobacter pylori G20 isolated from chronic gastritis patient after 24 hrs compound exposure followed by incubation on Columbia-blood agar plate for 3 to 5 days; type: functional; summary of the method: as §1
Helicobacter pylori [30] = assay: Antibacterial activity against CagA-expressing Helicobacter pylori 10K isolated from gastric carcinoma patient after 24 hrs compound exposure followed by incubation on Columbia-blood agar plate for 3 to 5 days; type: functional; summary of the method: as §1
Helicobacter pylori [31] = assay: Antibacterial activity against CagA-expressing Helicobacter pylori 10Kb isolated from gastric carcinoma patient after 24 hrs compound exposure followed by incubation on Columbia-blood agar plate for 3 to 5 days; type: functional; summary of the method: as §1
Helicobacter pylori [32] = assay: Antibacterial activity against CagA-expressing Helicobacter pylori 18C7 isolated from gastric carcinoma patient after 24 hrs compound exposure followed by incubation on Columbia-blood agar plate for 3 to 5 days; type: functional; summary of the method: as §1
Helicobacter pylori [33] = assay: Antibacterial activity against CagA-expressing Helicobacter pylori 4Cb isolated from gastric carcinoma patient after 24 hrs compound exposure followed by incubation on Columbia-blood agar plate for 3 to 5 days; type: functional; summary of the method: as §1

## Oc1ccc(/C=C/c2cc(O)cc(O)c2)cc1 [RESVERATROL]
Helicobacter pylori [1]
  MBC: 37 µg/mL (≈ 162 µM)
Helicobacter pylori [2]
  MBC: 160 µg/mL (≈ 701 µM)
Helicobacter pylori [3]
  Activity: tde
Helicobacter pylori [4]
  Activity: tde
Helicobacter pylori [5]
  Activity: tde
Helicobacter pylori [6]
  Activity: tde
Helicobacter pylori [7]
  Activity: tde
Helicobacter pylori [8]
  Activity: tde
Helicobacter pylori [9]
  Activity: tde
Helicobacter pylori [10]
  MBC: 160 µg/mL (≈ 701 µM)
Helicobacter pylori [11]
  MBC: 295 µg/mL (≈ 1290 µM)
Helicobacter pylori [12]
  MBC: 295 µg/mL (≈ 1290 µM)
Helicobacter pylori [13]
  MBC: 147 µg/mL (≈ 644 µM)
Helicobacter pylori [14]
  MBC: 147 µg/mL (≈ 644 µM)
Helicobacter pylori [15]
  MBC: 648 µg/mL (≈ 2840 µM)
Helicobacter pylori [16]
  MBC: 295 µg/mL (≈ 1290 µM)
Helicobacter pylori [17]
  MBC: 295 µg/mL (≈ 1290 µM)
Helicobacter pylori [18]
  MBC: 295 µg/mL (≈ 1290 µM)
Helicobacter pylori [19]
  MBC: 640 µg/mL (≈ 2800 µM)
Helicobacter pylori [20]
  MBC: 74 µg/mL (≈ 324 µM)
Helicobacter pylori [21]
  MBC: 295 µg/mL (≈ 1290 µM)
Helicobacter pylori [22]
  MBC: 295 µg/mL (≈ 1290 µM)
Helicobacter pylori [23]
  MBC: 295 µg/mL (≈ 1290 µM)
Helicobacter pylori [24]
  MBC: 295 µg/mL (≈ 1290 µM)
Helicobacter pylori [25]
  MBC: 147 µg/mL (≈ 644 µM)
Helicobacter pylori [26]
  MBC: 295 µg/mL (≈ 1290 µM)
Helicobacter pylori [27]
  MBC: 589 µg/mL (≈ 2580 µM)
Helicobacter pylori [28]
  MBC: 295 µg/mL (≈ 1290 µM)
Helicobacter pylori [29]
  MBC: 1280 µg/mL (≈ 5610 µM)
Helicobacter pylori [30]
  MBC: 74 µg/mL (≈ 324 µM)
Helicobacter pylori [31]
  MBC: 147 µg/mL (≈ 644 µM)
Helicobacter pylori [32]
  MBC: 37 µg/mL (≈ 162 µM)
Helicobacter pylori [33]
  MBC: 147 µg/mL (≈ 644 µM)
